Measurements: ChEMBL document CHEMBL1667749, “Design & synthesis of N'-[substituted] pyridine-4-carbohydrazides as potential anticonvulsant agents” (Eur J Med Chem, 2011)
The source made the active and inactive calls. The calls are words filed in the database; no cut-off is given here.

Key:
[1] = system: Mus musculus; test: Anticonvulsant activity in ip dosed albino CF-1 mouse assessed as dose required to protect against maximal electroshock-induced seizures after 2 hrs; format: functional
How it was run: (§1)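 Male CF-1 mice (18–25 g), i.p. in 0.5% methyl cellulose at 30, 100 and 300 mg/kg; MES: 60 Hz, 50 mA, 0.2 s through tetracaine-primed corneal electrodes; protection = abolished hind limb tonic extension. Value given as minimum dose active in half or more of mice.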

[2] = system: Mus musculus; test: Anticonvulsant activity in albino CF-1 mouse assessed as protection against maximal electroshock-induced seizures at 300 mg/kg, ip after 0.5 hrs; format: functional, organism-based; set-up: dose 300 mg/kg; how it was run: as §1
[3] = system: Rattus norvegicus; test: Neurotoxicity in Sprague-Dawley rat assessed as motor impairment at 30 mg/kg, po after 1 hr by rotarod test; format: toxicity, organism-based; set-up: dose 30 mg/kg, route oral; conditions: in vivo
[4] = system: Rattus norvegicus; test: Acute toxicity in Sprague-Dawley rat assessed as motor impairment at 300 mg/kg, ip after 0.25 hrs; format: organism-based; set-up: dose 300 mg/kg, route intraperitoneal; conditions: in vivo
How it was run: (§2)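 Male albino Sprague Dawley rats, two per dose, given test compound i.p. as a suspension in 0.5% methyl cellulose. Behaviour was closely observed and recorded over 4 h to detect acute motor impairment. Values are scored as animals toxic over animals tested at each time point.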

[5] = system: Mus musculus; test: Anticonvulsant activity in albino CF-1 mouse assessed as protection against 6 Hz psychomotor seizure at 100 mg/kg, ip after 0.25 hrs by minimal clonic seizure test; format: functional; conditions: route intraperitoneal
How it was run: (§3)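 Male CF-1 mice (18–25 g), i.p. 100 mg/kg in 0.5% methyl cellulose suspension; 6 Hz corneal stimulation, 32 mA for 3 s, four mice per time point. Protected if no minimal clonic phase with stereotyped automatistic behaviour.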

[6] = system: Mus musculus; test: Anticonvulsant activity in albino CF-1 mouse assessed as protection against subcutaneous metrazol-induced seizures at 300 mg/kg, ip after 0.5 hrs; format: functional, organism-based; set-up: dose 300 mg/kg
How it was run: (§4)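 Male CF-1 mice, i.p. at 30, 100, 300 mg/kg in 0.5% methyl cellulose; metrazol dose convulsing 97% of animals injected s.c. in midline neck fold, mice isolated and watched 30 min; protected if no 3–5 s clonic spasm episode of limbs, jaws or vibrissae.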

[7] = species: Mus musculus; test: Protective index, ratio of TD50 for albino CF-1 mouse to ED50 for albino CF-1 mouse assessed as protection against maximal electroshock-induced seizures; format: functional
How it was run: (§5)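 Protection index = TD50 (rotorod, mice, i.p.) divided by ED50 from MES or 6 Hz test, each at its time of peak effect.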

[8] = system: Rattus norvegicus; test: Anticonvulsant activity in Sprague-Dawley rat assessed as protection against maximal electroshock-induced seizures at 30 mg/kg, po after 0.5 hrs; format: functional, organism-based; set-up: dose 30 mg/kg
How it was run: (§6)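 Male Sprague Dawley rats (100–150 g; 115–150 g in text), compound suspended in 0.5% methyl cellulose, given orally; MES challenge: 60 Hz alternating current, 150 mA, 0.2 s via corneal electrodes primed with 0.5% tetracaine HCl electrolyte. Protection = abolition of hind limb tonic extension; four rats per time point, scored as number protected.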

[9] = system: Rattus norvegicus; test: Acute toxicity in Sprague-Dawley rat assessed as motor impairment at 300 mg/kg, ip after 0.5 hrs; format: organism-based; set-up: dose 300 mg/kg, route intraperitoneal; conditions: in vivo; how it was run: as §2
[10] = system: Rattus norvegicus; test: Acute toxicity in Sprague-Dawley rat assessed as motor impairment at 100 mg/kg, ip after 0.5 hrs; format: organism-based; set-up: dose 100 mg/kg, route intraperitoneal; conditions: in vivo; how it was run: as §2
[11] = system: Mus musculus; test: Anticonvulsant activity in ip dosed albino CF-1 mouse assessed as protection against maximal electroshock-induced seizures after 1 hr; format: functional; conditions: albino CF-1, ip
[12] = system: Rattus norvegicus; test: Anticonvulsant activity in Sprague-Dawley rat assessed as protection against maximal electroshock-induced seizures at 30 mg/kg, po after 2 hrs; format: functional; how it was run: as §6
[13] = system: Mus musculus; test: Anticonvulsant activity in albino CF-1 mouse assessed as protection against 6 Hz psychomotor seizure at 100 mg/kg, ip after 1 hr by minimal clonic seizure test; format: functional; conditions: route intraperitoneal; how it was run: as §3
[14] = system: Mus musculus; test: Anticonvulsant activity in albino CF-1 mouse assessed as protection against 6 Hz psychomotor seizure at 100 mg/kg, ip after 4 hrs by minimal clonic seizure test; format: functional, organism-based; set-up: dose 100 mg/kg; how it was run: as §3
[15] = system: Mus musculus; test: Anticonvulsant activity in ipp dosed albino CF-1 mouse assessed as protection against subcutaneous metrazol-induced seizures after 1 hr; format: functional; conditions: albino CF-1, sc
[16] = system: Rattus norvegicus; test: Acute toxicity in Sprague-Dawley rat assessed as motor impairment at 100 mg/kg, ip after 1 hr; format: organism-based; set-up: dose 100 mg/kg, route intraperitoneal; conditions: in vivo; how it was run: as §2
[17] = system: Rattus norvegicus; test: Neurotoxicity in Sprague-Dawley rat assessed as motor impairment at 30 mg/kg, po after 4 hrs by rotarod test; format: toxicity, organism-based; set-up: dose 30 mg/kg, route oral; conditions: in vivo
[18] = system: Mus musculus; test: Anticonvulsant activity in albino CF-1 mouse assessed as protection against subcutaneous metrazol-induced seizures at 300 mg/kg, ip after 4 hrs; format: functional, organism-based; set-up: dose 300 mg/kg; how it was run: as §4
[19] = system: Mus musculus; test: Neurotoxicity in albino CF-1 mouse assessed as motor impairment at 300 mg/kg, ip after 0.5 hrs by rotarod test; format: toxicity, organism-based; set-up: dose 300 mg/kg, route intraperitoneal; conditions: in vivo
How it was run: (§7)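 Minimal motor impairment in male CF-1 mice by rotorod after i.p. dosing; toxic if animal falls off rotating rod 3 times within 1 min. Screen doses 30, 100, 300 mg/kg; quantitative TD50 (95% confidence interval) determined at time of peak effect.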

[20] = system: Mus musculus; test: Neurotoxicity in albino CF-1 mouse assessed as motor impairment at 300 mg/kg, ip after 4 hrs by rotarod test; format: toxicity, organism-based; set-up: dose 300 mg/kg, route intraperitoneal; conditions: in vivo; how it was run: as §7
[21] = system: Rattus norvegicus; test: Neurotoxicity in Sprague-Dawley rat assessed as motor impairment at 30 mg/kg, po after 2 hrs by rotarod test; format: toxicity, organism-based; set-up: dose 30 mg/kg, route oral; conditions: in vivo
[22] = system: Rattus norvegicus; test: Acute toxicity in Sprague-Dawley rat assessed as motor impairment at 100 mg/kg, ip after 4 hrs; format: organism-based; set-up: dose 100 mg/kg, route intraperitoneal; conditions: in vivo; how it was run: as §2
[23] = system: Rattus norvegicus; test: Toxicity in Sprague-Dawley rat assessed as change in body weight at 200 mg/kg, ip measured after 24 hrs of clonus of one of the fore limbs seizure stage in non-protected rat; format: organism-based; set-up: dose 200 mg/kg, route intraperitoneal; conditions: in vivo
How it was run: (§8)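 Male Sprague Dawley rats (150–180 g) dosed i.p. then challenged with pilocarpine; body weight change measured 24 h after first Stage III seizure, split by protected and non-protected rats, given ± S.E.M.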

[24] = system: Rattus norvegicus; test: Anticonvulsant activity in Sprague-Dawley rat assessed as protection against maximal electroshock-induced seizures at 30 mg/kg, po after 1 hr; format: functional, organism-based; set-up: dose 30 mg/kg; how it was run: as §6
[25] = system: Rattus norvegicus; test: Toxicity in Sprague-Dawley rat assessed as change in body weight at 200 mg/kg, ip measured after 24 hrs of clonus of one of the fore limbs seizure stage in protected rat; format: organism-based; set-up: dose 200 mg/kg, route intraperitoneal; conditions: in vivo; how it was run: as §8
[26] = system: Rattus norvegicus; test: Anticonvulsant activity in Sprague-Dawley rat assessed as protection against maximal electroshock-induced seizures at 30 mg/kg, po after 4 hrs; format: functional, organism-based; set-up: dose 30 mg/kg; how it was run: as §6
[27] = system: Mus musculus; test: Anticonvulsant activity in albino CF-1 mouse assessed as protection against 6 Hz psychomotor seizure at 100 mg/kg, ip after 0.5 hrs by minimal clonic seizure test; format: functional; how it was run: as §3
[28] = system: Mus musculus; test: Anticonvulsant activity in albino CF-1 mouse assessed as protection against 6 Hz psychomotor seizure at 100 mg/kg, ip after 2 hrs by minimal clonic seizure test; format: functional; how it was run: as §3
[29] = system: Rattus norvegicus; test: Anticonvulsant activity in Sprague-Dawley rat assessed as protection against pilocarpine-induced status epilepticus at 200 mg/kg, ip; format: functional, organism-based; set-up: dose 200 mg/kg
How it was run: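 Male albino Sprague Dawley rats (150–180 g) dosed i.p., then challenged with pilocarpine; qualitative screen scored as protection or no protection, seizure severity graded on the Racine scale; N/F and deaths recorded, time taken post first Stage III seizure.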

[30] = system: Mus musculus; test: Anticonvulsant activity in ip dosed albino CF-1 mouse assessed as protection against 6 Hz psychomotor seizure after 0.25 hrs by minimal clonic seizure test; format: functional; conditions: albino CF-1, ip
How it was run: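 Quantitative 6 Hz test in male CF-1 mice dosed i.p.; 32 mA for 3 s via corneal electrodes at time of peak effect; ED50 with 95% confidence interval, slope and standard error reported.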

[31] = system: Rattus norvegicus; test: Acute toxicity in Sprague-Dawley rat assessed as motor impairment at 100 mg/kg, ip after 2 hrs; format: organism-based; set-up: dose 100 mg/kg, route intraperitoneal; conditions: in vivo; how it was run: as §2
[32] = Octanol-phosphate buffer partition coefficient, log P of the compound at 5 mg, after 24 hrs by UV spectroscopic analysis; format: physicochemical
How it was run: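 5 mg compound added to 10 mL octanol plus 10 mL phosphate buffer in stoppered tube, mechanically shaken 24 h at room temperature, then left in separating funnel 6 h to equilibrate.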

[33] = system: Rattus norvegicus; test: Acute toxicity in Sprague-Dawley rat assessed as motor impairment at 300 mg/kg, ip after 1 hr; format: organism-based; set-up: dose 300 mg/kg, route intraperitoneal; conditions: in vivo; how it was run: as §2
[34] = system: Rattus norvegicus; test: Neurotoxicity in Sprague-Dawley rat assessed as motor impairment at 30 mg/kg, po after 0.25 hrs by rotarod test; format: toxicity, organism-based; set-up: dose 30 mg/kg, route oral; conditions: in vivo
[35] = system: Rattus norvegicus; test: Acute toxicity in Sprague-Dawley rat assessed as motor impairment at 100 mg/kg, ip after 0.25 hrs; format: organism-based; set-up: dose 100 mg/kg, route intraperitoneal; conditions: in vivo; how it was run: as §2
[36] = system: Rattus norvegicus; test: Anticonvulsant activity in Sprague-Dawley rat assessed as protection against maximal electroshock-induced seizures at 30 mg/kg, po after 0.25 hrs; format: functional, organism-based; set-up: dose 30 mg/kg; how it was run: as §6
[37] = system: Mus musculus; test: Anticonvulsant activity in ip dosed albino CF-1 mouse assessed as dose required to protect against maximal electroshock-induced seizures after 4 hrs; format: functional; how it was run: as §1
[38] = species: Mus musculus; test: Protective index, ratio of TD50 for albino CF-1 mouse to ED50 for albino CF-1 mouse assessed as protection against 6 Hz psychomotor seizure; format: functional; how it was run: as §5
[39] = system: Rattus norvegicus; test: Neurotoxicity in Sprague-Dawley rat assessed as motor impairment at 30 mg/kg, po after 0.5 hrs by rotarod test; format: toxicity, organism-based; set-up: dose 30 mg/kg, route oral; conditions: in vivo
[40] = Neurotoxicity in ip dosed albino CF-1 mouse assessed as motor impairment after 8 hrs by rotarod test; format: toxicity, organism-based; conditions: in vivo, read-out: ID50

For `O=C(N/N=C\c1ccc(Oc2ccc(F)cc2)cc1)c1ccncc1`, the Activity [1] was 100 mg/kg, the Activity [2] was “inactive” and the Activity [3] was “Non-toxic”. The Activity [4] was “Toxic”, the Activity [5] was 75% and the Activity [6] was “inactive”. For the same molecule, the PI [7] was 2.67, the Activity [8] was “inactive” and the Activity [9] was “Toxic”. The Activity [10] was “Non-toxic”, the ED50 [11] was 128 mg/kg and the Activity [12] was 25%. For the same molecule, the Activity [13] was 50%, the Activity [14] was “inactive” and the ED50 [15] was over 250 mg/kg. For the same molecule, the Activity [16] was “Non-toxic”, the Activity [17] was “Non-toxic” and the Activity [18] was “inactive”. For the same molecule, the Activity [19] was “Non-toxic”, the Activity [20] was “Non-toxic” and the Activity [21] was “Non-toxic”. The Activity [22] was “Non-toxic”, the Activity [23] was 24.2 g and the Activity [24] was “inactive”. The Activity [25] was “Non-toxic”, the Activity [26] was “inactive” and the Activity [27] was “Active”. For the same molecule, the Activity [28] was “inactive”, the Activity [29] was “inactive” and the ED50 [30] was 53.3 mg/kg. For the same molecule, the Activity [31] was “Non-toxic”, the logP at 24 h [32] was 3.5 and the Activity [33] was “Toxic”. For the same molecule, the Activity [34] was “Non-toxic”, the Activity [35] was “Non-toxic” and the Activity [36] was “inactive”. For the same molecule, the Activity [37] was 300 mg/kg, the PI [38] was 6.44 and the Activity [39] was “Non-toxic”. For the same molecule, the TD50 at 8 h [40] was 344 mg/kg.
